Series [1] in a line: Prodrug activation in PBS at pH 7 assessed as hydrolysis of compound to fluoxetine at 200 uM by HPLC-UV analysis. The following applies: buffer, pH 7, 200 µM.
Series [2] deals with Rattus norvegicus. Nature of the series: Antidepressant activity in Sprague-Dawley rat assessed as decrease in immobility time at 26.5 mg/kg, ip administered 1, 5 and 24 hrs prior test by forced swimming task analysis relative to control. It counts as functional, organism-based. Also on record: dose 26.5 mg/kg. A digest of the protocol:
(§1)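 Drug was given ip at 24, 5 and 1 h before the 5 min test, which was scored in 60 blocks of 5 s for struggle, swimming and immobility durations. Comparison was against vehicle by ANOVA with Tukey's post hoc test; means ± SEM.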

Series [3] in a line: Prodrug activation in PBS assessed as production of NO at 500 uM after 30 mins by chemiluminescence assay. The conditions noted are these: buffer, 0.5 h. Put shortly:
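Compound (500 μM) was mixed with glutathione-containing PBS in a sealed vessel. NO in the headspace was measured by chemiluminescence after 30 min.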

The target of series [4] is Sodium-dependent serotonin transporter (Homo sapiens) (UniProt P31645). Nature of the series: Inhibition of human SERT-mediated serotonin reuptake in HEK293 cells at 100 nM relative to fluoxetine. It counts as cell-based. Put shortly:
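HEK-293 cells stably transfected with human SERT cDNA were used to measure serotonin reuptake with test compounds at 100 nM. […] Means ± SEM from three separate experiments.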

In series [5] the test system is Brain. Nature of the series: Prodrug activation in mouse brain assessed as formation of fluoxetine at 15 mg/kg, ip after 20 mins by LC-MS/MS analysis. It is filed as organism-based. On the set-up: dose 15 mg/kg, route intraperitoneal. The conditions noted are these: in vivo.
The subject of series [6] is Plasma. The series is described as follows: Prodrug activation in mouse plasma assessed as formation of fluoxetine at 15 mg/kg, ip after 20 mins by LC-MS/MS analysis. It counts as organism-based. On the set-up: dose 15 mg/kg, route intraperitoneal. The following applies: in vivo.
Series [7] is described as follows: Prodrug activation in PBS at pH 7 to 8 assessed as hydrolysis of compound to fluoxetine at 200 uM after 7 hrs by HPLC-UV analysis. The following applies: buffer, pH 7, 7 h.
Series [8] in a line: Half life in PBS at pH 7 to 8 assessed as hydrolysis of compound to fluoxetine at 200 uM by HPLC-UV analysis. It is filed as physicochemical.
Series [9] has as its system Mus musculus. Nature of the series: Antiamnesic activity in scopolamine-induced C57BL/6 mouse assessed as aversive memory measuring increase in latency to enter dark area at 2.05 mg/kg, ip administered 20 mins prior training measured after 48 hrs by step-through passive avoidance task analysis relative to control. It counts as functional, organism-based. Also on record: dose 2.05 mg/kg. A digest of the protocol: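 Mice received scopolamine (1 mg/kg in physiological saline, ip) 30 min before training, and test drug in 25% DMSO ip 20 min before training. Training came 2 h after habituation: the animal was placed in the lit compartment, and entry to the dark side triggered door closure and a 0.6 mA, 2 s footshock. Latency to enter the dark chamber was retested 48 h later with no drug. N = 9–11; means ± SEM; ANOVA with Tukey's post hoc test.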

In series [10] the test system is Rattus norvegicus. Nature of the series: Antidepressant activity in Sprague-Dawley rat assessed as change in struggle time at 26.5 mg/kg, ip administered 1, 5 and 24 hrs prior test by forced swimming task analysis relative to control. It is filed as functional, organism-based. Also on record: dose 26.5 mg/kg. A digest of the protocol:
as §1

The test system of series [11] is Plasma. Nature of the series: Prodrug activation in mouse plasma assessed as formation of fluoxetine at 15 mg/kg, ip after 120 mins by LC-MS/MS analysis. It counts as organism-based. Also on record: dose 15 mg/kg, route intraperitoneal. The following applies: in vivo, 2 h.
A short description of series [12]: Prodrug activation in PBS at pH 8 assessed as hydrolysis of compound to fluoxetine at 200 uM by HPLC-UV analysis. The following applies: buffer, pH 8, 200 µM.
For series [13], the system named is Rattus norvegicus. The series is described as follows: Antidepressant activity in Sprague-Dawley rat assessed as increase in swimming time at 26.5 mg/kg, ip administered 1, 5 and 24 hrs prior test by forced swimming task analysis relative to control. It counts as functional, organism-based. On the set-up: dose 26.5 mg/kg. Put shortly: as §1
The nature of series [14]: Prodrug activation in PBS at pH 7.4 assessed as hydrolysis of compound to fluoxetine at 200 uM by HPLC-UV analysis. The following applies: buffer, pH 7.4, 200 µM.
The subject of series [15] is Brain. The series is described as follows: Prodrug activation in mouse brain assessed as formation of fluoxetine at 15 mg/kg, ip after 120 mins by LC-MS/MS analysis. It is filed as organism-based. Also on record: dose 15 mg/kg, route intraperitoneal. The conditions noted are these: in vivo, 2 h.
For series [16], the system named is Mus musculus. Nature of the series: Antiamnesic activity in scopolamine-induced C57BL/6 mouse assessed as aversive memory measuring increase in latency to enter dark area at 1 mg/kg, ip administered 20 mins prior training measured after 48 hrs by step-through passive avoidance task analysis relative to control. On the set-up: dose 1 mg/kg. It is filed as functional, organism-based. A digest of the protocol: (§2)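 Mice trained 2 h after habituation. Scopolamine 1 mg/kg in saline given ip 30 min before training, test drug in 25% DMSO given ip 20 min before training. Footshock 0.6 mA for 2 s on entering the dark compartment, with the door closing. Latency to enter the dark chamber recorded 48 h after training, drug-free. N = 9–11. Means and SEMs; ANOVA with Tukey post hoc test.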

The test system of series [17] is Rattus norvegicus. Nature of the series: Antidepressant activity in Sprague-Dawley rat assessed as decrease in immobility time at 10 mg/kg, ip administered 1, 5 and 24 hrs prior test by forced swimming task analysis relative to control. It counts as functional, organism-based. On the set-up: dose 10 mg/kg. A digest of the protocol: (§3)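 Male Sprague-Dawley rats, 200–250 g, given a 15 min pre-swim in the water tank 24 h before testing. Drug or vehicle given ip at 24, 5 and 1 h before the test. The 5 min test was scored in 60 blocks of 5 s for struggle, swimming and immobility. Means and SEMs; ANOVA with Tukey post hoc test.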

Series [18] relates to Rattus norvegicus. The series is described as follows: Antidepressant activity in Sprague-Dawley rat assessed as change in struggle time at 10 mg/kg, ip administered 1, 5 and 24 hrs prior test by forced swimming task analysis relative to control. Also on record: dose 10 mg/kg. It counts as functional, organism-based. A digest of the protocol: as §3
In series [19] the test system is Rattus norvegicus. Nature of the series: Antidepressant activity in Sprague-Dawley rat assessed as increase in swimming time at 10 mg/kg, ip administered 1, 5 and 24 hrs prior test by forced swimming task analysis relative to control. Also on record: dose 10 mg/kg. It counts as functional, organism-based. A digest of the protocol: as §3
Series [20] has as its system Mus musculus. The series is described as follows: Antiamnesic activity in scopolamine-induced C57BL/6 mouse assessed as aversive memory measuring increase in latency to enter dark area at 1.54 mg/kg, ip administered 20 mins prior training measured after 48 hrs by step-through passive avoidance task analysis relative to control. It counts as functional, organism-based. On the set-up: dose 1.54 mg/kg. A digest of the protocol:
as §2

Calls of active or inactive are those of the source. The rule behind the calls is not given here. Some results are limits rather than exact numbers.

Sodium-dependent serotonin transporter (Homo sapiens), sequence (P31645 whole entry, looked up): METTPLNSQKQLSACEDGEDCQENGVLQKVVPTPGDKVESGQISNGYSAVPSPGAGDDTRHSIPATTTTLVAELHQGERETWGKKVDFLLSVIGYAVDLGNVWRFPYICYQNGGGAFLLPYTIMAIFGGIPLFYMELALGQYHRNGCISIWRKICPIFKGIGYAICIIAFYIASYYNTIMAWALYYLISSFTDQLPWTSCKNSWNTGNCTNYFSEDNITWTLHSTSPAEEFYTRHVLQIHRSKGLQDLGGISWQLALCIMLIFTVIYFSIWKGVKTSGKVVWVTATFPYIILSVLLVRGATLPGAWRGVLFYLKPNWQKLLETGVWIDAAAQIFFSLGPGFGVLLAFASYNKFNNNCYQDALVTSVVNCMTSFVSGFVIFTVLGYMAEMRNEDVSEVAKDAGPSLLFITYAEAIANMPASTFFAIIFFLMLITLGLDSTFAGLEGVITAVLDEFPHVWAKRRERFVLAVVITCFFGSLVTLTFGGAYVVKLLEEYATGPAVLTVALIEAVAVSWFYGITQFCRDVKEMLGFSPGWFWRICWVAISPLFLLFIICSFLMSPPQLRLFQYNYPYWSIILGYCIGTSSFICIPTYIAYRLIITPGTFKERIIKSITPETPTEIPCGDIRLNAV

As to `CN(CCC(Oc1ccc(C(F)(F)F)cc1)c1ccccc1)C(=O)SCCO[N+](=O)[O-]` (stereo unspecified), the Drug metabolism entry in [1] was “Active”; in [3] it was 8.9 nM; in the series with Brain [5], “Active”; in the series with Plasma [6], “Active”; in series [7], “Active”; with Plasma [11] it was “Active”. The Drug metabolism entry (in series [12]; in series [14]; in the series on Brain [15]) was “Active” in each case. The outcome in the series on Rattus norvegicus [2], in the series on Mus musculus [9], in the series on Rattus norvegicus [10] and in the series on Rattus norvegicus [13] was Active. The Efficacy in series [4] is less than 15%. For the same molecule, the half-life at 200 µM in series [8] turned out to be 1.67 h.

As to `Cc1ncsc1CCO[N+](=O)[O-]`, the outcome with Mus musculus [16], in the series on Rattus norvegicus [17], with Rattus norvegicus [18] and in the series on Rattus norvegicus [19] was Active.

For `CNCCC(Oc1ccc(C(F)(F)F)cc1)c1ccccc1` (stereo unspecified), the result in the series on Mus musculus [20] was inactive.

Consider `O=C(SCCO[N+](=O)[O-])N1CC[C@@H](c2ccc(F)cc2)[C@H](COc2ccc3c(c2)OCO3)C1`, for which, in series [4], the Efficacy was less than 15%.

In general, half-life refers to how long it takes for the measured level to halve.

The record behind these values is ChEMBL document CHEMBL2010761, “NO-SSRIs: Nitric Oxide Chimera Drugs Incorporating a Selective Serotonin Reuptake Inhibitor” (ACS Med Chem Lett, 2011).
